From PubChem BioAssay
Compounds with a hit are over-represented: about 2.9% of the library has one in this group of screens.
MC4R antagonist: human MC4R antagonism in cAMP assay | P32245 | hit rate 0.48% among 360,000 | inhibition, % at 6.5 µM | MC4R-expressing cells, MTII-stimulated cAMP, LANCE TR-FRET | AID 540295;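 active = inhibition above its plate's cutoff, the mean of tested wells on that plate plus 3 SD, cut at about 29% in these data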
Target sequence (P32245 whole entry, looked up): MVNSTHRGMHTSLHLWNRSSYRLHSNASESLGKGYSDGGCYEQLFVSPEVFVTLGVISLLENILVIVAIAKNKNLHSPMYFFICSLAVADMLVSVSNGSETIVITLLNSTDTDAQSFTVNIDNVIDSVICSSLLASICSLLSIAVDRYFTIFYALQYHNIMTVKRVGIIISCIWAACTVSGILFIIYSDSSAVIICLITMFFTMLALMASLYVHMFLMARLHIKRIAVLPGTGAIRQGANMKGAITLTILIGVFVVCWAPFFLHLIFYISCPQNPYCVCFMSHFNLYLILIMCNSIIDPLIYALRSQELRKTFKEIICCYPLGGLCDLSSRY
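Material – human MC4R-expressing U2OS cells · Repeats – no replicates · Detection – TR-FRET with Eu-cAMP and labeled anti-cAMP, 671 nm · Times – compound 30 min, challenge 1 h, detection 1 h · Compound – single nominal compound dose of 6.5 µM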
Calb FLC: affects C. albicans growth with fluconazole. hit rate 0.57% among 300,000. C. albicans CaCi-2 + fluconazole, Alamar Blue growth, 48 h. AID 1979. growth inhibition, % (concentration not given with the values);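 active = growth inhibition above about 58% in most replicates, limit read from the data, passing the limit was not always enough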;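 also: all wells also contain fluconazole at 8 µg/ml as a sub-toxic cotreatment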
Efflux pump inh: blocks antifungal efflux pumps in multiplex yeast assay; S. cerevisiae Candida pump triplex, Nile Red efflux; inhibition, % at 10 µM; hit rate 0.44% among 330,000; AID 485275;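 active = plate passing quality check with inhibition over a set limit, or well fluorescence over plate mean plus 4 SD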;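 also: Nile Red retained in pooled yeast measured as flow cytometry median fluorescence; higher means more Nile Red kept so more efflux inhibition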
GalR3 antagonist: antagonists of human GalR3. O60755. HEK293 GalR3-CNG cAMP membrane potential fluorescence; galR3 body fused to GalR1 C-terminus. inhibition, % at 3 µM. hit rate 0.44% among 360,000;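 active = inhibition above the screen-wide average plus 3 SD, cut at about 13% in these data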;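 also: forskolin and galanin both at EC90 stimulate the cells; cAMP rise reported by CNG channel membrane potential dye signal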
Target sequence (O60755 1-299 limits assumed): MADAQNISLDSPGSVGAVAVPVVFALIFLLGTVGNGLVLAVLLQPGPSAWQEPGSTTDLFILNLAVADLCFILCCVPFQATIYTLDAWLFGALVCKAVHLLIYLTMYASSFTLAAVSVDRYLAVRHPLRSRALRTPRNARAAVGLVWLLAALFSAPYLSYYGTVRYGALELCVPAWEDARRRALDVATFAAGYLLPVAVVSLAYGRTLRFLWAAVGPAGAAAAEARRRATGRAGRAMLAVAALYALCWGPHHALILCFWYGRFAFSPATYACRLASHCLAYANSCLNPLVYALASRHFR
MC4R barr agon: human MC4R agonism via beta-arrestin; P32245; U2OS MC4R beta-arrestin complementation, luminescence; percent of melanotan II response, DMSO zero; activation, % at 8.9 µM; hit rate 0.98% among 360,000; AID 540308;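 active = activation above a per-plate cutoff, the mean activation of sample wells on that plate plus 3 SD, cut at about 8% in these data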
TAG inh: inhibitors of triacylglycerol accumulation; H9c2 cells, Nile Red lipid (TAG) fluorescence; cells loaded with 200 µM oleic acid; inhibition, % at 12.5 µM; hit rate 0.66% among 230,000; AID 651582;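 active = pattern-corrected inhibition of lipid staining of at least 50% with the nuclear-stain viability signal not falling by more than 50%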
A number is an active result; n = inactive; u = inconclusive; x = not tested or not shown.

SMILES	MC4R antagonist	Calb FLC	Efflux pump inh	GalR3 antagonist	MC4R barr agon	TAG inh
CCOC(=O)N1CCC(=NNC(N)=O)C1	n	x	x	n	n	n
COc1cc(OC)c(OC)cc1CNC(=O)c1cccc(S(=O)(=O)N2CCc3ccccc3C2)c1	n	x	x	14	n	n
O=C(CSc1nc2ccccc2[nH]1)Nc1c(F)cccc1F	n	n	n	n	n	n
Oc1ccccc1CNc1ccc(Br)cn1	n	n	n	n	48.9	n
COC(=O)c1ccc(C(=O)OC)c(NC(=O)CN2CCN(c3ccccc3OC)CC2)c1	n	n	n	n	n	x
CCC(=O)N1CCCC(C)(C(=O)Nc2nccc3ccccc23)C1 (configuration not stated)	n	x	x	n	n	n
COc1ccccc1Nc1nc2nonc2nc1N1CCC(C)CC1	n	n	n	n	n	x
CN1C(=O)/C(=C/c2cn(CC(=O)NCc3ccco3)c3ccccc23)NC1=S	x	n	n	n	x	x
Cc1ccc(-c2nnc(SCC(=O)Nc3ccc(S(=O)(=O)N4CCCCCC4)cc3)o2)cc1	n	n	n	n	9.3	x
Cc1cc(C)cc(NC(=O)Cc2ccc(NC3=NC4CS(=O)(=O)CC4S3)cc2)c1 (configuration not stated)	n	n	n	x	n	n
O=c1c2ccccc2nc(N/N=C/c2c(O)ccc3ccccc23)n1O	n	106.1	n	n	n	n
C[C@H](O)[C@@H]1C(=O)N2CCc3c([nH]c4ccccc34)[C@@H]2C[C@@H]1N(C)C(=O)Nc1ccc(Br)cc1	x	x	x	n	x	x
CSC(SC)=C(C#N)C(=O)c1ccccc1	38.5	n	n	n	24.3	n
Brc1ccccc1Cn1c(-c2cscn2)nc2ccccc21	n	n	n	n	9.3	x
Cc1nn(-c2ccccc2)c(C)c1C(=O)Nc1nnc(-c2ccco2)o1	n	84.0	n	n	n	x
O=C(OCC(=O)c1c[nH]c2ccccc12)c1ccc(F)c(S(=O)(=O)N2CCOCC2)c1	n	x	x	n	n	n
Cn1cnc(S(=O)(=O)N2CCCCC2c2cc(C(=O)NCc3ccc(Cl)c(Cl)c3)no2)c1 (configuration not stated)	n	x	x	n	n	n
Cc1cc(C)cc([C@H]2C[C@]34CN(C(=O)OC(C)(C)C)S(=O)(=O)[C@H]3C[C@H]2O4)c1	x	x	x	n	x	x
COc1ccc(CNC(=O)COc2cc3c(c4oc(=O)cc(C)c24)CCC(C)(C)O3)c(OC)c1	n	x	x	n	n	x
Cc1ccc(O)c(-c2cc(-c3cccc(Br)c3)n[nH]2)c1	n	99.2	n	n	n	n
Cc1nc(NS(=O)(=O)c2ccc(Br)cc2)c2c3c(sc2n1)CCC3	n	92.2	n	n	n	x
O=C(Nc1nnc(-c2ccco2)o1)c1cccc(Cl)c1	n	87.3	n	n	n	n
COc1ccc(C2=CC3=C(Br)C(=O)C(C)(O)C(=O)C3=CO2)cc1 (configuration not stated)	35	n	n	x	n	n
O=C1c2ccc3c4c(ccc(c24)C(=O)N1CCCCO)C(=O)N(CCCCO)C3=O	n	n	x	n	n	73
CN1CCN(C(=O)c2cccc(-c3cc(O)c4ncccc4c3)c2)CC1	n	x	n	n	n	x
SMILES	MC4R antagonist	Calb FLC	Efflux pump inh	GalR3 antagonist	MC4R barr agon	TAG inh
CC1Cc2cc(S(=O)(=O)NCc3ccccc3)ccc2N1C(=O)C1CC1 (configuration not stated)	n	n	n	n	n	x
CC1=NN(c2ccccc2)C(=O)/C1=C/C=C/c1ccc(N(C)C)cc1	n	n	x	n	n	66.5
CN1CCN(c2ccccc2NC(=O)c2ccc([N+](=O)[O-])o2)CC1	n	n	n	x	n	54
CCc1ccc2oc(-c3ccc(OC)cc3)cc(=Nc3c(C)n(C)n(-c4ccccc4)c3=O)c2c1	n	71.3	n	n	n	n
O=C(COc1ccccc1)Nc1nnc(-c2ccc3c(c2)CCCC3)o1	n	81.5	n	n	n	n
COC(=O)[C@]12C[C@H](CC(=O)N3CCC(c4ccccc4)CC3)C(=O)N(CCC3=CCCCC3)C1=C[C@H](C(C)(C)C)O[C@@H]2C	x	x	x	n	x	x
O=C(c1ccc([N+](=O)[O-])cc1)N(Cc1ccc(Cl)cc1Cl)N1C(=O)CCCC1=O	n	n	n	n	n	x
O=C1CN2C(=Nc3ccc(Cl)cc3C2c2ccccc2)CN1 (configuration not stated)	n	88	n	n	n	n
CC(C)(C)OC(=O)N1CCC2(CC1)Oc1ccc(F)cc1C(=O)C21CC(c2ccc(Cl)cc2)=NO1 (configuration not stated)	x	n	n	x	x	x
N#Cc1c(N)nc2c3c(sc(=N)c2c1N)NC(=O)CC3c1c(F)cccc1Cl (configuration not stated)	n	n	n	n	n	x
CCCCOc1cccc(C(=O)NNC(=S)NC2CCCCC2)c1	n	104.7	n	n	n	n
Oc1ccc(N=Nc2ccc3c(c2)OCCO3)c2ncccc12	n	88.9	n	n	n	78.5
Cc1nc(-c2ccccc2)sc1C(=O)NS(=O)(=O)c1ccc(CN2CCN(c3ccccc3)CC2)cc1	x	x	x	n	x	x
CCCCN1C2=C(C(=O)CCC2)C(c2ccc(Cl)c(Cl)c2)C2=C1c1ccccc1C2=O (configuration not stated)	n	n	n	n	n	60
Nc1c(S(=O)(=O)c2cccs2)c2nc3ccccc3nc2n1/N=C/c1cccc(O)c1	n	n	n	n	8.4	x
O=C(CSCC(=O)OCC(=O)c1ccc(Br)cc1)Nc1ccc(Br)cc1	n	n	n	n	n	n
CCN1CCN(C(=O)c2cc(COc3ccc4ncccc4c3)on2)CC1	n	n	n	n	n	n
Cc1ccc(NC(=O)COC(=O)c2ccc(-n3nc(C)cc3C)cc2)c(F)c1	n	x	n	n	8.6	n
Cc1ccc(-n2nnnc2C(Cl)(Cl)c2nnnn2-c2ccc(C)cc2)cc1	n	103.2	n	n	n	x
CCCCC(=O)NNC(=O)c1c(O)c2ccccc2[nH]c1=O	n	n	n	n	n	n
N#Cc1nc(COc2ccc(Cl)cc2Cl)oc1N1CCN(c2ccccc2)CC1	n	u	n	n	n	x
Cc1cccc(C)c1N1C(=O)CC(Sc2ccccc2N)C1=O (configuration not stated)	n	x	x	n	n	n
COc1ccc(OC)c(/C=C2\SC(=S)N(NS(=O)(=O)c3ccc(C)cc3)C2=O)c1	n	89	n	n	n	x
C/C(=N\NC(=O)CCCNc1ccc(C)cc1)c1ccccn1	n	n	n	n	n	n
CCOC(=O)N1CCN(C(=O)C[C@@H]2C[C@@]3(C(=O)OCC)CCC=C3N(Cc3cccc4ccccc34)C2=O)CC1	x	x	x	n	x	x
COc1cccc(/C=N/NC(=O)c2ccc3nc[nH]c3c2)c1O	n	n	n	n	n	n
O=C(N/N=C/c1cc(Br)c(Br)o1)c1ccc2c(c1)OCCO2	n	85	n	n	n	n
